# Measurements of several laboratories.
# Each line is one published result; the experiments were not run side by side.
SMILES,organism,test,system,conditions,measurement,result
O=C(Nc1ccccc1-c1ccc(F)c(F)c1)c1nccnc1C(F)(F)F,Verticillium,microbial growth,,,EC50,11 µg/mL
O=C(O)CN1C(=O)/C(=C/c2ccc(-c3ccc(N(c4ccccc4)c4ccccc4)cc3)cc2)NC1=S,Staphylococcus epidermidis,"microbial killing, broth dilution",ATCC12228,,MBC,3.9 µg/mL
Cc1ccc(-c2nc3ccccc3s2)cc1NC(=O)c1cc([N+](=O)[O-])c(NCCN)cc1Cl,Leishmania mexicana,parasite growth,J774.A1,"intracellular, amastigote",EC50,250 nM
CC1(C)CC[C@]2(NC(=O)N3CCC[C@H]3CN3CCCC3)CC[C@]3(C)C(=CC[C@@H]4[C@@]5(C)CC[C@@H]6OC(C)(C)OC[C@@]6(C)[C@@H]5CC[C@]43C)[C@@H]2C1,Leishmania mexicana,"parasite growth, resazurin",,"50 µM, amastigote",inhibition,97.6%
O=C1NC(=S)N/C1=C\c1c2ccccc2c(-c2ccc(N(c3ccccc3)c3ccccc3)cc2)c2ccccc12,Staphylococcus epidermidis,"microbial growth, broth dilution",ATCC12228,,MIC,> 1000 µg/mL
CC1(C)CC[C@]2(C(=O)O)CC[C@]3(C)C(=CC[C@@H]4[C@@]5(C)CC[C@H](O[C@@H]6OC[C@H](O)[C@H](O)[C@H]6O)[C@@](C)(CO)[C@@H]5CC[C@]43C)[C@@H]2C1,Leishmania mexicana,"parasite growth, resazurin",,"50 µM, amastigote",inhibition,96.9%
Cc1ccc(-c2nc3ccccc3s2)cc1NC(=O)c1cc([N+](=O)[O-])c(N2CCCCC2)cc1Cl,Leishmania mexicana,parasite growth,J774.A1,"intracellular, amastigote",EC50,> 10000 nM
CC1(C)CC[C@]2(NC(=O)NCCN3CCCC3)CC[C@]3(C)C(=CC[C@@H]4[C@@]5(C)CC[C@@H]6OC(C)(C)OC[C@@]6(C)[C@@H]5CC[C@]43C)[C@@H]2C1,Leishmania mexicana,"parasite growth, resazurin",,"50 µM, amastigote",inhibition,99.1%
O=C(Nc1cncc(-c2nc3ccccc3o2)c1)c1cc([N+](=O)[O-])c(N2CCNCC2)cc1Cl,Leishmania mexicana,parasite growth,J774.A1,"intracellular, amastigote",EC50,750 nM
